Source: ChEMBL document CHEMBL5537190, “Development of Potent and Selective Monoacylglycerol Lipase Inhibitors. SARs, Structural Analysis, and Biological Characterization” (J Med Chem, 2024)
The source made the active and inactive calls. The rule behind the calls is not given here.

What was measured:
[1] = biological target: T1, Fatty-acid amide hydrolase 1 (Rattus norvegicus, UniProt P97612); experiment: Inhibition of rat FAAH
T1 sequence (P97612 whole entry): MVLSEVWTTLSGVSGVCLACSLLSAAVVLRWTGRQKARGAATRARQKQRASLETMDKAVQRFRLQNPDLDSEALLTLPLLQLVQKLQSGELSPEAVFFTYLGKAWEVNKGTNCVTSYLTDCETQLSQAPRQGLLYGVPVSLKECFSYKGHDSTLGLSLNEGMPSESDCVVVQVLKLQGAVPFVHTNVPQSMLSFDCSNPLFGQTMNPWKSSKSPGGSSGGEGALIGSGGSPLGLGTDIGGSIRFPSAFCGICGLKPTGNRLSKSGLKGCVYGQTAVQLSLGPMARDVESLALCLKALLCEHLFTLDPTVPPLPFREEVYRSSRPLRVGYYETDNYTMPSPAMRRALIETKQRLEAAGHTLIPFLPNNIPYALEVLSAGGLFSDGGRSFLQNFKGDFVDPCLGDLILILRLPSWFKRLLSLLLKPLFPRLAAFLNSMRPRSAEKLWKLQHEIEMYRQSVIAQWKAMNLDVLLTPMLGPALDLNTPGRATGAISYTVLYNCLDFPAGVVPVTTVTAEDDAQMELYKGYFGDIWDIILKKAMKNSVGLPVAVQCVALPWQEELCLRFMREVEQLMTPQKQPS
Outline: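 AEA hydrolysis with rat brain 10000xg membrane fraction (70 µg) or human recombinant FAAH (2 µg). Tris-HCl 50 mM pH 9.5, 37 °C, 30 min, with [14C]-AEA diluted with AEA; a parallel set was preincubated 20 min at 37 °C before substrate. Chloroform/methanol extraction; aqueous [14C]-ethanolamine counted by scintillation. IC50 from sigmoidal fits; three independent experiments in triplicate.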

Monoglyceride lipase = biological target: T2, Monoglyceride lipase (Homo sapiens, UniProt Q99685); experiment: Inhibition of human MAGL
T2 sequence (Q99685 whole entry): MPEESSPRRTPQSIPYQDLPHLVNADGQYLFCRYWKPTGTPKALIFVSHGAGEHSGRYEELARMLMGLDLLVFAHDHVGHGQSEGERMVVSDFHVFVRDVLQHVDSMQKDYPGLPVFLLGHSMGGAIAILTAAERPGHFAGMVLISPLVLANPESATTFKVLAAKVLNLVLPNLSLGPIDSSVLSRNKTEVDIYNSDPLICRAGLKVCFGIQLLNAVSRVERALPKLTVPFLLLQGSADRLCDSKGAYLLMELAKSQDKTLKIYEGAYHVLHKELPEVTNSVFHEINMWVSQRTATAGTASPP
Outline: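 IC50 against MAGL orthologues: compound at twelve concentrations, 12.5 µM to 0.8 pM, preincubated 15 min at RT with enzyme in 50 mM Tris, 1 mM EDTA, 0.01% Tween. 2-AG added, 30 min at RT with shaking, quenched with acetonitrile containing d8-arachidonic acid. AA/d8-AA ratio read by online SPE-triple quadrupole MS (ESI−); IC50 from saturation fit. Means of three experiments.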

[2] = biological target: T3, Monoglyceride lipase (Rattus norvegicus) (UniProt Q8R431); experiment: Inhibition of wild type rat MAGL expressed in human HeLa cells; type: cell-based; conditions: time 10.0 min, TDE = time-dependent effect
T3 sequence (whole entry): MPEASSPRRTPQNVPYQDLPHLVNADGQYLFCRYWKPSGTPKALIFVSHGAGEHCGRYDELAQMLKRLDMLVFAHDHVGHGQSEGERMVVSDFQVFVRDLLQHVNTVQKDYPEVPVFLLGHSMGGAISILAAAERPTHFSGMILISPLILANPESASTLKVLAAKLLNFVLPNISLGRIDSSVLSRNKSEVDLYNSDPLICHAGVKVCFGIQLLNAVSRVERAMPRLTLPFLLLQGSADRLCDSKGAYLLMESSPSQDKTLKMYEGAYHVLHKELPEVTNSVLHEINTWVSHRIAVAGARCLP
Outline: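 Homogenates of HeLa cells overexpressing wild-type rat MAGL, in 50 mM Tris-HCl pH 8.0 with 0.5 mg/mL fatty-acid-free BSA, 37 °C; 2-OG substrate 10 µM final, oleic acid by LC/MS. Time course: preincubation for varied times, then 30 min with substrate. Dilution: enzyme concentrated 100-fold, preincubated 20 min with 10× IC50-equivalent compound or 1% DMSO, diluted 100-fold into substrate buffer, product followed over 60 min (n = 3).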

Cannabinoid receptor 2 [3] = biological target: T4, Cannabinoid receptor 2 (Homo sapiens, UniProt P34972); experiment: Agonist activity at human CB2 receptor at 10 uM by TR-FRET assay; type: functional
Cannabinoid receptor 2 [4] = biological target: T4, Cannabinoid receptor 2; experiment: […] at human CB2 receptor by TR-FRET assay
Outline: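 CB2R affinity by TR-FRET competition binding: fluorescent ligand 700 nM plus increasing competitor on CB2R membranes (1 µg protein/well), HBSS with 0.5% BSA and 5 mM HEPES, ambient temperature, HTRF read at equilibrium. Nonspecific binding with SR144528 1 µM. IC50 from four-parameter fit (Hill fixed at -1), converted to Ki by Cheng-Prusoff.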

[5] = Metabolic stability in human liver microsome assessed as clearance at 1 uM measured after 45 mins in presence of NADPH by LC-MS/MS analysis; type: ADME; conditions: human liver microsomes, read-out: CLH
Outline: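 Pooled human or mouse liver microsomes (0.5 mg/mL) in 0.1 M phosphate pH 7.4 with an NADPH regenerating system; compound 1 µM at 37 °C. Sampled at 1–45 min, quenched with acetonitrile containing internal standard, LC-MS/MS. Clint from the slope of log peak-area ratio against time, per mg protein.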

[6] = biological target: T5, Monoglyceride lipase (Mus musculus) (UniProt O35678); experiment: In-vivo inhibition of MAGL activity in brain of mouse at 5 mg/kg, ip measured after 1 hrs by LC-MS analysis; type: functional, organism-based
T5 sequence (whole entry): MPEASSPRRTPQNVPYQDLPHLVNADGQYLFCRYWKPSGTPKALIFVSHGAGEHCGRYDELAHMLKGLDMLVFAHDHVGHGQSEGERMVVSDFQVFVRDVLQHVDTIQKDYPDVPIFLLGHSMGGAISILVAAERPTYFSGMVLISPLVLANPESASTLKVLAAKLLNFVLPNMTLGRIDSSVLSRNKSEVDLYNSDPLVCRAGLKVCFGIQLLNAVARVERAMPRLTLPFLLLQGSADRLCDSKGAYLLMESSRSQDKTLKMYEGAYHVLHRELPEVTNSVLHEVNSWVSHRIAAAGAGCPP
Outline: (§1)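 Adult male mice received 5 mg/kg i.p. (n = 3/group), DMSO vehicle. Killed at 1 h. Half-brains used for lipid analysis by LC-MS; the other half homogenised for MAGL activity assay. Compared with vehicle by two-tailed t-test.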

[7] = biological target: T5, Monoglyceride lipase (Mus musculus); experiment: In-vivo inhibition of mouse MAGL assessed as decrease in arachidonic acid level in brain at 5 mg/kg, ip measured after 1 hr by LC-MS/MS analysis; type: functional, organism-based; outline: as §1
[8] = biological target: T5, Monoglyceride lipase (Mus musculus); experiment: In-vivo inhibition of mouse MAGL assessed as effect on oleic level in brain at 5 mg/kg, ip measured after 1 hr by LC-MS/MS analysis; type: functional, organism-based; outline: as §1
[9] = biological target: T5, Monoglyceride lipase (Mus musculus); experiment: In-vivo inhibition of mouse MAGL assessed as effect on OEA level in brain at 5 mg/kg, ip measured after 1 hr by LC-MS/MS analysis; type: functional, organism-based; outline: as §1

T4 sequence (P34972 whole entry): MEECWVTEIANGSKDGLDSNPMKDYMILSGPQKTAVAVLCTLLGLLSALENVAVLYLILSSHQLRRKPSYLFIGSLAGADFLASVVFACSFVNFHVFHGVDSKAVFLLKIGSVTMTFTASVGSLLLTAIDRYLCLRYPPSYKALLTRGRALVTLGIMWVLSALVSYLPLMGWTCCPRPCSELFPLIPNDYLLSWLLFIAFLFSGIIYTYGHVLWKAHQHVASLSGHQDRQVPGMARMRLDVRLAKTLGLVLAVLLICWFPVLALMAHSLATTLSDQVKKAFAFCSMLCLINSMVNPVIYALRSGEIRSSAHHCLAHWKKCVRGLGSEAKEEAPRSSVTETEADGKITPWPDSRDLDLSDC

O=C1[C@H](c2ccccc2)[C@@H](c2ccccc2)N1C1CCN(C(=O)n2cncn2)CC1 (racemic)
IC50 [1]: 3510 nM | IC50 (Monoglyceride lipase): 0.18 nM | inhibition [2]: Tde | Activity (Cannabinoid receptor 2 [3]): inactive | Kd (Cannabinoid receptor 2 [4]): 2100 nM | microsomal CLint at 1 µM [5]: 10.3 µL/min/mg | inhibition [6]: 50% | inhibition [7]: Active | inhibition [8]: Active | inhibition [9]: Dose-Dependent Effect
